Reference: ChEMBL document CHEMBL4715738, “In Vitro Antibacterial Activity of Curcumin-Polymyxin B Combinations against Multidrug-Resistant Bacteria Associated with Traumatic Wound Infections” (J Nat Prod, 2016)
Calls of active or inactive are those of the source.

Key:
Enterococcus faecium [1] = experiment: Antibacterial activity against vancomycin-resistant Enterococcus faecium OEF65 assessed as reduction in bacterial growth incubated for 24 hrs in presence of curcumin; format: functional
Staphylococcus aureus [2] = experiment: Antibacterial activity against vancomycin-intermediate resistant Staphylococcus aureus Mu50 assessed as reduction in bacterial growth incubated for 24 hrs in presence of curcumin; format: functional
Streptococcus pyogenes [3] = experiment: Antibacterial activity against Streptococcus pyogenes SPY1 assessed as reduction in bacterial growth incubated for 24 hrs in presence of curcumin; format: functional
Acinetobacter baumannii [4] = experiment: Antibacterial activity against Acinetobacter baumannii AB14 harboring OXA-23 clone 1 assessed as reduction in bacterial growth incubated for 24 hrs in presence of curcumin; format: functional
Pseudomonas aeruginosa [5] = experiment: Antibacterial activity against Pseudomonas aeruginosa PA30 harboring VIM-2 assessed as reduction in bacterial growth incubated for 24 hrs in presence of curcumin; format: functional
Pseudomonas aeruginosa [6] = experiment: Antibacterial activity against Pseudomonas aeruginosa ATCC 27853 assessed as reduction in bacterial growth incubated for 24 hrs in presence of curcumin; format: functional
Enterococcus faecalis = experiment: Synergistic antibacterial activity against […] Enterococcus faecalis ATCC 29212 assessed as fractional inhibitory concentration index measured after 24 hrs in presence of curcumin by checkerboard assay; format: functional
Procedure, shortened: (§1)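 FICI was derived from checkerboard MICs. Synergy was defined as FICI ≤ 0.5 and additive as FICI > 0.5−4.0. Where an MIC was not reached, the dilution above the maximum dose was used in the FICI calculation. Experiments were run in triplicate and reported as means.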

Staphylococcus aureus [7] = experiment: Synergistic antibacterial activity against vancomycin-intermediate resistant Staphylococcus aureus Mu50 assessed as fractional inhibitory concentration index measured after 24 hrs in presence of curcumin by checkerboard assay; format: functional; procedure, shortened: as §1
Staphylococcus aureus [8] = experiment: Synergistic antibacterial activity against Staphylococcus aureus ATCC 25923 assessed as fractional inhibitory concentration index measured after 24 hrs in presence of curcumin by checkerboard assay; format: functional; procedure, shortened: as §1
Streptococcus pyogenes [9] = experiment: Synergistic antibacterial activity against Streptococcus pyogenes SPY1 assessed as fractional inhibitory concentration index measured after 24 hrs in presence of curcumin by checkerboard assay; format: functional
Procedure, shortened: (§2)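 FICI calculated from combination MICs; ≤0.5 taken as synergy and >0.5–4.0 as additive. Where an MIC was not reached, the dilution above the highest concentration tested was used in the calculation. Run in triplicate and reported as means.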

Acinetobacter baumannii [10] = experiment: Synergistic antibacterial activity against Acinetobacter baumannii NCTC 19606 assessed as fractional inhibitory concentration index measured after 24 hrs in presence of curcumin by checkerboard assay; format: functional; procedure, shortened: as §1
Pseudomonas aeruginosa [11] = experiment: Synergistic antibacterial activity against Pseudomonas aeruginosa PAO1 assessed as fractional inhibitory concentration index measured after 24 hrs in presence of curcumin by checkerboard assay; format: functional; procedure, shortened: as §2
[12] = tested on: Stenotrophomonas maltophilia; experiment: Synergistic antibacterial activity against Stenotrophomonas maltophilia SMS01 assessed as fractional inhibitory concentration index measured after 24 hrs in presence of curcumin by checkerboard assay; format: functional; procedure, shortened: as §2
[13] = tested on: Stenotrophomonas maltophilia; experiment: Synergistic antibacterial activity against Stenotrophomonas maltophilia NCTC 10258 assessed as fractional inhibitory concentration index measured after 24 hrs in presence of curcumin by checkerboard assay; format: functional; procedure, shortened: as §2
Pseudomonas aeruginosa [14] = experiment: Antibacterial activity against Pseudomonas aeruginosa ATCC 27853 assessed as log reduction in colony forming units at MIC measured after 6 hrs by time kill assay; format: functional
Procedure, shortened: (§3)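 Time-kill in Mueller-Hinton 2 broth. Inoculum was a 1/1000 dilution of a 16 h overnight culture, about 10^6 CFU/mL, 10 mL per tube. Arms were each agent alone at ×1 MIC, or the combination at ×1 MIC plus ×0.5 MIC partner. Incubated at 37 °C with continuous agitation for 24 h. Samples taken at 0, 2, 4, 6 and 24 h, serially diluted and plated on IsoSensitest agar for CFU counts.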

HaCaT [15] = experiment: Cytotoxicity against human HaCaT cells at 6.1 uM measured after 4 hrs by CyTox 96 nonradioactive assay relative to control; format: cell-based
Streptococcus pyogenes [16] = experiment: Antibacterial activity against Streptococcus pyogenes SPY1 assessed as reduction in bacterial growth incubated for 24 hrs in presence of polymyxin B; format: functional
Streptococcus pyogenes [17] = experiment: Antibacterial activity against Streptococcus pyogenes SPY3 assessed as reduction in bacterial growth incubated for 24 hrs in presence of polymyxin B; format: functional
Escherichia coli [18] = experiment: Antibacterial activity against Escherichia coli EC204 harboring NDM-1 assessed as reduction in bacterial growth incubated for 24 hrs in presence of polymyxin B; format: functional
Escherichia coli [19] = experiment: Antibacterial activity against Escherichia coli NCTC 12241 assessed as reduction in bacterial growth incubated for 24 hrs in presence of polymyxin B; format: functional
Acinetobacter baumannii [20] = experiment: Antibacterial activity against Acinetobacter baumannii NCTC 19606 assessed as reduction in bacterial growth incubated for 24 hrs in presence of polymyxin B; format: functional
Pseudomonas aeruginosa [21] = experiment: Antibacterial activity against Pseudomonas aeruginosa PA30 harboring VIM-2 assessed as reduction in bacterial growth incubated for 24 hrs in presence of polymyxin B; format: functional
[22] = tested on: Stenotrophomonas maltophilia; experiment: Antibacterial activity against Stenotrophomonas maltophilia SMB07 assessed as reduction in bacterial growth incubated for 24 hrs in presence of polymyxin B; format: functional
Pseudomonas aeruginosa [23] = experiment: Antibacterial activity against Pseudomonas aeruginosa ATCC 27853 assessed as log reduction in colony forming units at 0.5 fold MIC measured after 24 hrs by time kill assay; format: functional; conditions: in the assay text read “1 fold MIC” for “0.5 fold MIC”; procedure, shortened: as §3
[24] = tested on: Stenotrophomonas maltophilia; experiment: Bactericidal activity against Stenotrophomonas maltophilia NCTC […] assessed as log reduction in colony forming units at 0.5 fold MIC measured after 24 hrs in presence of polymyxin B at MIC by time kill assay; format: functional; procedure, shortened: as §3
Pseudomonas aeruginosa [25] = experiment: Bactericidal activity against Pseudomonas aeruginosa ATCC 27853 assessed as bacterial cell death at 0.5 fold MIC measured after 4 to 6 hrs in presence of polymyxin B at MIC by time kill assay relative to control; format: functional; conditions: time 4-6 hrs
Procedure, shortened: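 Time-kill in 10 mL Mueller-Hinton 2 broth, 37 °C with continuous agitation, 24 h. Inoculum was a 1/1000 dilution of a 16 h overnight culture, about 10^6 CFU/mL. Single agents at 1× MIC; combination at 1× MIC polymyxin B plus 0.5× MIC curcumin. Samples at 0, 2, 4, 6 and 24 h were serially diluted and plated on IsoSensitest agar for CFU/mL.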

HaCaT [26] = experiment: Cytotoxicity against human HaCaT cells at 174 uM measured after 4 hrs by CyTox 96 nonradioactive assay relative to control; format: cell-based
[27] = tested on: Stenotrophomonas maltophilia; experiment: Antibacterial activity against Stenotrophomonas maltophilia NCTC 10258 assessed as reduction in bacterial colony formation at 0.5 fold MIC measured after 24 hrs by time kill assay; format: functional, organism-based; procedure, shortened: as §3
Enterococcus faecium [28] = experiment: Potentiation of polymyxin B-induced antibacterial activity against vancomycin-resistant Enterococcus faecium OEF42 assessed as fold reduction in polymyxin B MIC measured after 24 hrs in presence of polymyxin B by checkerboard assay; format: functional
Escherichia coli [29] = experiment: Potentiation of polymyxin B-induced antibacterial activity against Escherichia coli EC2 harboring CTX-M-15 assessed as fold reduction in polymyxin B MIC measured after 24 hrs […] checkerboard assay; format: functional
Procedure, shortened: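 Combination MICs from the checkerboard used for FICI calculation. Where no MIC was reached, the dilution above the top dose was used in the FICI. Run in triplicate; mean values reported.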

Pseudomonas aeruginosa [30] = experiment: Potentiation of polymyxin B-induced antibacterial activity against Pseudomonas aeruginosa ATCC 27853 assessed as fold reduction in polymyxin B MIC measured after 24 hrs in presence of polymyxin B by checkerboard assay; format: functional

## CC[C@H](C)CCCCC(=O)N[C@@H](CCN)C(=O)N[C@H](C(=O)N[C@@H](CCN)C(=O)N[C@H]1CCNC(=O)[C@H]([C@@H](C)O)NC(=O)[C@H](CCN)NC(=O)[C@H](CCN)NC(=O)[C@H](CC(C)C)NC(=O)[C@@H](Cc2ccccc2)NC(=O)[C@H](CCN)NC1=O)[C@@H](C)O.O=S(=O)(O)O
Enterococcus faecium [1]
  MIC: 1.5 µM
Staphylococcus aureus [2]
  MIC: 1.5 µM
Streptococcus pyogenes [3]
  MIC: 0.19 µM
Acinetobacter baumannii [4]
  MIC: 0.024 µM
Pseudomonas aeruginosa [5]
  MIC: 0.19 µM
Pseudomonas aeruginosa [6]
  MIC: 0.006 µM
Enterococcus faecalis
  fractional inhibitory concentration index (FICI): 0.251
Staphylococcus aureus [7]
  fractional inhibitory concentration index (FICI): 0.047
Staphylococcus aureus [8]
  fractional inhibitory concentration index (FICI): 0.156
Streptococcus pyogenes [9]
  fractional inhibitory concentration index (FICI): 0.094
Acinetobacter baumannii [10]
  fractional inhibitory concentration index (FICI): 0.068
Pseudomonas aeruginosa [11]
  fractional inhibitory concentration index (FICI): 0.031
[12]
  fractional inhibitory concentration index (FICI): 0.012
[13]
  fractional inhibitory concentration index (FICI): 0.012
Pseudomonas aeruginosa [14]
  Activity: 2 log10CFU/ml
HaCaT [15]
  Activity: 2%

## COc1cc(/C=C/C(=O)CC(=O)/C=C/c2ccc(O)c(OC)c2)ccc1O [CURCUMIN]
Streptococcus pyogenes [16]
  MIC: 43 µM
Streptococcus pyogenes [17]
  MIC: 43 µM
Escherichia coli [18]
  MIC: 174 µM
Escherichia coli [19]
  MIC: 43 µM
Acinetobacter baumannii [20]
  MIC: 22 µM
Pseudomonas aeruginosa [21]
  MIC: 174 µM
[22]
  MIC: 22 µM
Pseudomonas aeruginosa [23]
  Activity: 2 log10CFU/ml
[24]
  Activity: >3 log10CFU/ml
Pseudomonas aeruginosa [25]
  Activity: 100%
HaCaT [26]
  Activity: 34%
[27]
  Activity: inactive
Enterococcus faecium [28]
  fold change (FC): 3
Escherichia coli [29]
  fold change (FC): 3
Pseudomonas aeruginosa [30]
  fold change (FC): 3
